Measured values published in PubChem BioAssay AID743238 (Broad Institute, 2013).
Out of some 360,000 compounds screened, about 200 (0.056%) were called active. The list comes from a sample in which actives are over-represented; it also holds similar structures and randomly drawn compounds. Values without a mark were called inactive.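 Rule for the calls: active = mean normalized replicate activation at least 10% and every replicate at or above 10%; inconclusive = only one of the two criteria met; inactive = mean below 10% and not all replicates reach 10%.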

Experiment: activators of inactive X chromosome reactivation, primary screen, imaging, XiGFP fibroblasts, GFP high-content imaging, set 2 (AID 743238);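 note: 0% = median of on-plate neutral control wells and 100% = ellipticine 6 µM median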
Details: XiGFP mouse fibroblasts, % GFP-positive cells imaging, 3 d; at 7.58 µM; hits give high values; cells co-treated with 5-aza-dC sensitizer; scaled so ellipticine positive control = 100%
In short: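 System: SV40-immortalized XiGFP fibroblast cells, line 68-5-11 / Incubation: 3-day compound exposure, then 15 min fixation at room temperature / Compound: single concentration per compound, delivered by pin transfer / Buffer or medium: DMEM plus 5-aza-dC sensitizer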

Compound | activation
CCC(=C/c1sc2ccc3ccccc3c2[n+]1C)/C=C1\Sc2ccc3ccccc3c2N1C | 68% (active)
CSc1nnc(SCc2nc3sc(C(=O)O)c(C)c3c(=O)[nH]2)s1 | 0.212%
CCOC(=O)c1sc2nc(C)nc(SCC(N)=O)c2c1C | -0.02%
O=C(c1ccc(F)cc1)N1CC(=O)N2[C@@H](CO)[C@H](c3ccc(C4=CCCC4)cc3)[C@@H]2C1 | 0.604%
COc1ccc2c3c(n(C)c2c1)[C@H](CO)N(C(C)=O)CC31CN(Cc2ccc(Cl)cc2)C1 | -0.0005%
CO[C@H]1CN(C)C(=O)c2cc(NS(C)(=O)=O)ccc2OC[C@@H](C)N(C)C[C@@H]1C | -0.465%
Cc1ccccc1-c1ccc([C@H]2[C@@H](CO)N3C(=O)CN(C(=O)c4ccncc4)C[C@@H]23)cc1 | -0.015%
Cc1ccccc1CN(C)C[C@H]1OCc2cn(nn2)CCCC(=O)N([C@@H](C)CO)C[C@H]1C | 0.238%
C[C@H](NC(=O)C[C@H]1C=C[C@@H](NC(=O)C2CCOCC2)[C@@H](CO)O1)c1ccccc1 | 0.456%
COc1cccc(S(=O)(=O)N[C@H]2C=C[C@@H](CC(=O)NCc3ccccc3)O[C@@H]2CO)c1 | -0.504%
O=C(Nc1cccc(C(=O)O)c1)/C(=C\c1ccccc1)NC(=O)c1ccc(Br)o1 | 97.3% (active)
Cc1ccc(NC(=O)c2cc([N+](=O)[O-])ccc2Cl)c(O)c1 | 0.0305%
C[C@@H]1CCCCO[C@H](CN(C)C(=O)Nc2cccc3ccccc23)[C@@H](C)CN([C@@H](C)CO)C(=O)c2cc(NC(=O)Nc3ccc(F)cc3)ccc2O1 | -0.01%
C[C@@H]1CCCCO[C@@H](CN(C)Cc2ccc(C(=O)Nc3ccccc3N)cc2)[C@H](C)CN([C@H](C)CO)C(=O)c2cc(N(C)C)ccc2O1 | 2.13%
O=C(NC1Cc2ccccc2C1)[C@H]1[C@H](CO)[C@H]2Cn3c(ccc(C4=CCCCC4)c3=O)[C@H]2N1CC1CC1 | 0.397%
CC(C)NC(=O)N(C)C[C@@H]1Oc2c(cccc2N(C)C)C(=O)N([C@H](C)CO)C[C@@H]1C | 0.155%
O=C(NC1CCCC1)N1CC(=O)N2[C@H](C1)[C@H](c1ccc(/C=C/c3ccccc3)cc1)[C@@H]2CO | 0.335%
C[C@H]1CCCCO[C@H](CN(C)C(=O)Nc2ccc(F)cc2)[C@@H](C)CN([C@@H](C)CO)C(=O)c2cc(NC(=O)CCC(F)(F)F)ccc2O1 | -0.105%
C[C@@H](O)C#Cc1ccc([C@@H]2[C@@H](CO)N3CCCCN(C(=O)c4ccc(F)cc4)C[C@@H]23)cc1 | 0.907%
COc1cccc(/C=C/C(=O)OCC(=O)N2CCCc3ccccc32)c1 | 0.22%
COc1cc(CN2CC3(CN(S(=O)(=O)c4cccs4)C3)c3c(n(C)c4cc(OC)ccc34)[C@H]2CO)cc(OC)c1 | 0.325%

Compound | activation
C[C@H](CO)N1C[C@H](C)[C@@H](CN(C)Cc2cccnc2)Oc2ncc(/C=C/c3ccccc3)cc2C1=O | -0.672%
COc1ccc(N2C(=O)C3CCCN3C2c2cc(OC)c(OC)cc2OC)cc1 (configuration not stated) | 0%
CCCNC(=O)N1CC(=O)N2[C@H](C1)[C@@H](c1ccc(C#Cc3ccccc3)cc1)[C@@H]2CO | -0.0025%
CCC(=O)N1CC2(CCN(Cc3ccc(Cl)cc3)CC2)c2c(n(C)c3cc(OC)ccc23)[C@@H]1CO | 0.134%
OC[C@@H]1[C@@H](c2ccccc2)C2(CN(Cc3cccc(F)c3)C2)N1CC1CCCC1 | -0.0685%
Cc1cccc(N2CCN(C(C)C(=O)N3CCc4ccccc43)CC2)c1C (configuration not stated) | 0.0055%
COc1ccc(S(=O)(=O)N(C)C[C@@H]2Oc3ccc(NC(=O)Cc4ccccc4)cc3CC(=O)N([C@@H](C)CO)C[C@H]2C)cc1 | -0.0685%
O=C(C[C@@H]1CC[C@H]2[C@@H](COC[C@@H](O)CN2S(=O)(=O)c2cccc(F)c2)O1)NCCCN1CCOCC1 | -0.0535%
COc1ccc2c(c1)c(C(=O)N/N=C/c1cccs1)c(C)n2C | 0.148%
O=C(C[C@@H]1CC[C@@H](NC(=O)c2ccc3c(c2)OCO3)[C@H](CO)O1)NCc1ccc(F)cc1 | 0.149%
C[C@H]1CN([C@@H](C)CO)C(=O)c2cc(Br)cnc2O[C@H]1CN(C)Cc1cccc(F)c1 | 0.497%
CO[C@H]1CN(C)C(=O)c2ccc(NC(=O)C3CCC3)cc2OC[C@H](C)NC[C@@H]1C | 0.146%
CCOC(=O)c1sc2nc(CSc3ccccc3)[nH]c(=O)c2c1C | 21.4% (active)
N#CC1(Nc2ccc(-c3ccc(Cl)cc3)cc2)CCCC1 | -0.0155%
C/C=C/c1ccc([C@@H]2[C@H](CO)N(CC3CCOCC3)C23CN(S(=O)(=O)CC)C3)cc1 | 0.064%
Cc1ccccc1S(=O)(=O)N1C[C@H](O)COC[C@H]2O[C@H](CC(=O)N3CCCCC3)CC[C@@H]21 | 0.037%
C/C=C/c1ccc2c(c1)O[C@H](CN(C)C(=O)Cc1cccnc1)[C@@H](C)CN([C@H](C)CO)S2(=O)=O | 0.77%
COc1ccc2c3c([nH]c2c1)[C@@H](CO)N(C(C)=O)CC31CCN(Cc2ccccc2Cl)CC1 | 0.131%
C[C@@H]1CN([C@@H](C)CO)C(=O)CCCn2cc(nn2)CO[C@@H]1CN(C)S(=O)(=O)c1cccc(F)c1 | -0.223%
C=C(C)C[C@H]1CCn2cc(nn2)COCCNC1=O | 0.348%
Cc1ccc(-c2ccc([C@H]3[C@H]4CN(S(=O)(=O)c5cccc(F)c5)CC(=O)N4[C@H]3CO)cc2)cc1 | 0.287%
